Source: ChEMBL document CHEMBL3112527, “Quinoline-pyrimidine hybrids: synthesis, antiplasmodial activity, SAR, and mode of action studies” (J Med Chem, 2014)
Converted amounts (≈) assume the structure as drawn. The source made the active and inactive calls. The rule behind the calls is not given here.

Columns and labels:
[1] = system: Heme; assay: Binding affinity to mu-oxodimeric heme at pH 5.8
Method in brief: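 μ-Oxo dimer heme (10 μM) in 20 mM phosphate buffer, pH 5.8, titrated stepwise with compound (0.3−16 μM). Decrease in absorbance at 362 nm was monitored, and the binding constant was calculated from the titration curve.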

[2] = system: DNA; assay: Binding affinity to calf thymus DNA by fluorescence spectrophotometric analysis; format: nucleic-acid assay; conditions: Bos taurus
Method in brief: (§1)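 Steady-state fluorescence titration at ambient temperature, with excitation at 330 nm and emission at 376 nm. […] Binding constant derived from the emission changes.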

[3] = system: Vaccinia virus; assay: Antiviral activity against Vaccinia virus infected in HEL cells assessed as inhibition of virus-induced cytopathicity; format: functional, organism-based; conditions: Orthopoxvirus vaccinia
Method in brief: (§2)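 Confluent monolayers in 96-well plates were inoculated with 100 CCID50 of virus in the presence of varying concentrations of compound. Read-out was inhibition of virus-induced cytopathicity, compared with untreated infected cultures. Cytotoxicity was judged microscopically or by MTT viability staining.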

[4] = system: Respiratory syncytial virus; assay: Antiviral activity against Respiratory syncytial virus infected in human HeLa cells assessed as inhibition of virus-induced cytopathicity; format: functional, organism-based
Method in brief: (§3)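 Confluent monolayers (HEL, Vero, HeLa or CrFK, as applicable) were inoculated with 100 CCID50 of virus, with 1 CCID50 being the dose that infects 50% of cultures. Infection ran in the presence of varying compound concentrations. Inhibition of virus-induced cytopathicity was scored against infected cultures left untreated.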

[5] = system: Coxsackievirus B4; assay: Antiviral activity against Coxsackievirus B4 infected in African green monkey Vero cells assessed as inhibition of virus-induced cytopathicity; format: functional, organism-based; method in brief: as §3
[6] = n-octanol-PBS buffer distribution coefficient, log D of the compound at pH 7.4 after 24 hrs by HPLC analysis; format: physicochemical
[7] = system: MDCK; assay: Cytotoxicity against MDCK cells assessed as alteration of cell morphology by microscopic analysis; format: cell-based, Canis lupus familiaris; conditions: dog
Method in brief: (§4)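 Cells (Vero, HEL, MDCK or HeLa) were exposed to a range of sample concentrations. The value reported is the concentration required to cause a microscopically detectable alteration of normal cell morphology.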

[8] = system: Escherichia coli; assay: Binding affinity to Escherichia coli pUC18 DNA by fluorescence spectrophotometric analysis; method in brief: as §1
[9] = system: Sindbis virus; assay: Antiviral activity against Sindbis virus infected in African green monkey Vero cells assessed as inhibition of virus-induced cytopathicity; format: functional, organism-based
[10] = system: DNA; assay: Binding affinity to calf thymus DNA assessed as hypochromic shift at 66.6 uM after 5 mins by UV-spectrophotometric analysis; format: nucleic-acid assay; conditions: Bos taurus
[11] = Cytotoxicity against cat CRFK cells assessed as cell viability by MTS assay; format: cell-based, Felis catus
Method in brief: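 CRFK cells were exposed to varying sample concentrations. Cell viability was measured with the colorimetric formazan-based MTS assay, and the 50% cytotoxic concentration (CC50) was derived from it.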

[12] = system: Ferriprotoporphyrin IX; assay: Binding affinity to monomeric Fe(III)PPIX by 1H NMR spectra analysis
[13] = Selectivity index, ratio of CC50 for cat CRFK cells to IC50 for chloroquine-resistant asexual erythrocytic stage of Plasmodium falciparum Dd2; format: functional
Method in brief: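 Ratio of CRFK CC50 (μM) to Dd2 IC50 […]. CC50 is the 50% cytotoxic concentration in feline kidney CRFK cells, measured as cell viability by colorimetric formazan-based MTS assay. Dd2 IC50 is from the parasite LDH growth-inhibition assay.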

[14] = system: Ferriprotoporphyrin IX; assay: Binding affinity to monomeric Fe(III)PPIX at pH 7.4
Method in brief: (§5)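 UV-vis titration of monomeric Fe(III)PPIX (2.4 μM) with stepwise additions of compound (0−69 μM, in DMSO), in aqueous DMSO. Buffer was 0.02 M HEPES at pH 7.4 or 0.02 M MES at pH 5.6. Decrease of the Soret band at 402 nm was followed. Association constants were calculated from the titration curves. Stoichiometry was taken from Job's plot.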

[15] = system: Human alphaherpesvirus 3; assay: Antiviral activity against Varicella-zoster virus infected in HEL cells assessed as inhibition of virus-induced cytopathicity; format: functional, organism-based
[16] = system: Mammalian orthoreovirus 1; assay: Antiviral activity against Reovirus 1 infected in African green monkey Vero cells assessed as inhibition of virus-induced cytopathicity; format: functional, organism-based; method in brief: as §3
[17] = system: Human alphaherpesvirus 1; assay: Antiviral activity against HSV-1 KOS infected in HEL cells assessed as inhibition of virus-induced cytopathicity; format: functional, organism-based; method in brief: as §3
[18] = system: Feline coronavirus; assay: Antiviral activity against Feline coronavirus infected in cat CRFK cells assessed as inhibition of virus-induced cytopathicity; format: functional, organism-based; method in brief: as §3
[19] = system: Plasmodium falciparum; assay: Potency index, ratio of chloroquine IC50 to compound IC50 for chloroquine-resistant asexual erythrocytic stage of Plasmodium falciparum Dd2; format: functional
[20] = system: Felid alphaherpesvirus 1; assay: Antiviral activity against Feline herpesvirus infected in cat CRFK cells assessed as inhibition of virus-induced cytopathicity; format: functional, organism-based; method in brief: as §3
[21] = system: DNA; assay: Binding affinity to calf thymus DNA at 5:1 DNA to compound ratio by spectrophotometric analysis (reference value: 59.5 degC); format: nucleic-acid assay; conditions: Bos taurus
[22] = system: Human betaherpesvirus 5; assay: Antiviral activity against Cytomegalovirus AD169 infected in HEL cells assessed as inhibition of virus-induced cytopathicity; format: functional, organism-based
[23] = system: Influenza A virus H3N2; assay: Antiviral activity against Influenza A virus H3N2 infected in MDCK cells assessed as inhibition of virus-induced cytopathicity; format: functional, organism-based; method in brief: as §2
[24] = system: Ferriprotoporphyrin IX; assay: Binding affinity to monomeric Fe(III)PPIX at pH 5.6; method in brief: as §5
[25] = Solubility of the compound in octanol at pH 7.4 by HPLC analysis; format: physicochemical
[26] = system: Human betaherpesvirus 5; assay: Antiviral activity against Cytomegalovirus Davis infected in HEL cells assessed as inhibition of virus-induced cytopathicity; format: functional, organism-based
[27] = Cytotoxicity against human HeLa cells assessed as alteration of cell morphology by microscopic analysis; format: cell-based; conditions: read-out: MIC; method in brief: as §4
[28] = system: Vesicular stomatitis virus; assay: Antiviral activity against Vesicular stomatitis virus infected in HEL cells assessed as inhibition of virus-induced cytopathicity; format: functional, organism-based; method in brief: as §2
[29] = system: Human respirovirus 3; assay: Antiviral activity against parainfluenza virus 3 infected in African green monkey Vero cells assessed as inhibition of virus-induced cytopathicity; format: functional, organism-based; method in brief: as §3
[30] = system: Coxsackievirus B4; assay: Antiviral activity against Coxsackievirus B4 infected in human HeLa cells assessed as inhibition of virus-induced cytopathicity; format: functional, organism-based; method in brief: as §3
[31] = system: Heme; assay: Binding affinity to heme assessed as inhibition of beta-hematin formation at 1.2 equiv after 1 hr by FT-IR spectroscopic analysis
[32] = system: Plasmodium falciparum; assay: Antiplasmodial activity against chloroquine-sensitive asexual erythrocytic stage of Plasmodium falciparum D10 assessed as parasite growth inhibition by lactate dehydrogenase assay; format: functional, organism-based
Method in brief: (§6)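 Parasite lactate dehydrogenase assay (modified Makler method). Samples held as 20 mg/mL stocks in DMSO, diluted on test day. Full dose-response: starting at 10 μg/mL, 2-fold serial dilution in complete medium over 10 concentrations down to 0.02 μg/mL. Chloroquine, artesunate and MMV390048 served as references. IC50 from nonlinear dose-response curve fitting; mean of three independent experiments.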

[33] = system: Ferriprotoporphyrin IX; assay: Binding affinity to monomeric Fe(III)PPIX at 5 umol by mass spectra analysis
Method in brief: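 Solution-phase mass spectra were recorded after adding monomeric heme (5 μmol) to the compound (5 μmol) in 40% aqueous DMSO. The region between 1008 and 1024 Da was examined for adduct signals.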

[34] = system: Punta Toro virus; assay: Antiviral activity against Punta Toro virus infected in African green monkey Vero cells assessed as inhibition of virus-induced cytopathicity; format: functional, organism-based; method in brief: as §3
[35] = system: HEL; assay: Cytotoxicity against HEL cells assessed as alteration of cell morphology by microscopic analysis; format: cell-based; conditions: human; method in brief: as §4
[36] = system: Vero; assay: Cytotoxicity against African green monkey Vero cells assessed as alteration of cell morphology by microscopic analysis; format: cell-based; conditions: chlorocebus sabaeus; method in brief: as §4
[37] = system: Plasmodium falciparum; assay: Antiplasmodial activity against chloroquine-resistant asexual erythrocytic stage of Plasmodium falciparum Dd2 assessed as parasite growth inhibition by lactate dehydrogenase assay; format: functional, organism-based; method in brief: as §6
[38] = system: Human alphaherpesvirus 1; assay: Antiviral activity against thymidine kinase-negative acyclovir-resistant HSV-1 KOS infected in HEL cells assessed as inhibition of virus-induced cytopathicity; format: functional, organism-based; method in brief: as §2
[39] = system: Vesicular stomatitis virus; assay: Antiviral activity against Vesicular stomatitis virus infected in human HeLa cells assessed as inhibition of virus-induced cytopathicity; format: functional, organism-based; method in brief: as §2
[40] = system: Influenza A virus; assay: Antiviral activity against influenza A virus H1N1 infected in MDCK cells assessed as inhibition of virus-induced cytopathicity; format: functional, organism-based; method in brief: as §2
[41] = system: Human alphaherpesvirus 2; assay: Antiviral activity against HSV-2 G infected in HEL cells assessed as inhibition of virus-induced cytopathicity; format: functional, organism-based; conditions: strain G; method in brief: as §3
[42] = Aqueous solubility of the compound in PBS buffer at pH 7.4 after 24 hrs by HPLC analysis; format: physicochemical; conditions: pH 7.4, 24 h
[43] = system: DNA; assay: Binding affinity to calf thymus DNA at 5:1 DNA to compound ratio by spectrophotometric analysis; format: nucleic-acid assay; conditions: Bos taurus
[44] = system: HeLa; assay: Cytotoxicity against human HeLa cells assessed as growth inhibition by MTT assay; format: cell-based

With `Clc1ccc2c(NCCCNc3nccc(N4CCCCC4)n3)ccnc2c1` the log Ks [1] was 5.84, the log Ks [2] was 3.64 and the inhibition [3] was “inactive”. For the same compound, the inhibition [4] was “inactive”, the inhibition [5] was “inactive” and the logD at 24 h [6] was 0.845. The Activity [7] was “Non-toxic”, the log Ks [8] was 3.99 and the inhibition [9] was “inactive”. The Activity [10] was 23%, the CC50 [11] was 9.8 µM and the Activity [12] was “Active”. The “Ratio CC50/IC50” value [13] was 228, the log Ks [14] was 4.63 and the inhibition [15] was “inactive”. The inhibition [16] was “inactive”, the inhibition [17] was “inactive” and the inhibition [18] was “inactive”. For the same compound, the “Ratio IC50” value [19] was 3.2, the inhibition [20] was “inactive” and the Tm [21] was 67.8 °C. The inhibition [22] was “inactive”, the inhibition [23] was “inactive” and the log Ks [24] was 4.59. The solubility [25] was 1.74 µM (≈ 0.691 µg/mL), the inhibition [26] was “inactive” and the MCC [27] was 100 µM. The inhibition [28] was “inactive”, the inhibition [29] was “inactive” and the inhibition [30] was “inactive”. The inhibition [31] was “Active”, the IC50 [32] was 0.0226 µM and the Activity [33] was “Active”. The inhibition [34] was “inactive”, the Activity [35] was “Non-toxic” and the Activity [36] was “Non-toxic”. For the same compound, the IC50 [37] was 0.043 µM, the inhibition [38] was “inactive” and the inhibition [39] was “inactive”. The inhibition [40] was “inactive”, the inhibition [41] was “inactive” and the solubility [42] was 0.25 µM (≈ 0.0992 µg/mL).

With `CCN(CC)CCCC(C)Nc1ccnc2cc(Cl)ccc12` (centres undefined) [CHLOROQUINE PHOSPHATE] the Activity [43] was “Active” and the IC50 [44] was 30 µM.
